Experimental data published in ChEMBL document CHEMBL2176874, “1-(sulfonyl)-5-(arylsulfonyl)indoline as activators of the tumor cell specific M2 isoform of pyruvate kinase” (Bioorg Med Chem Lett, 2012).
Calls of active or inactive are those of the source. The rule behind the calls is not given here.

Key:
[1] = biological target: Pyruvate kinase PKM (Homo sapiens) (UniProt P14618); assay: Activation of human pyruvate kinase M2 using phosphoenolpyruvate as substrate by kinaseGlo assay relative to control
Chain of Pyruvate kinase PKM (Homo sapiens) (P14618 2-531 limits assumed): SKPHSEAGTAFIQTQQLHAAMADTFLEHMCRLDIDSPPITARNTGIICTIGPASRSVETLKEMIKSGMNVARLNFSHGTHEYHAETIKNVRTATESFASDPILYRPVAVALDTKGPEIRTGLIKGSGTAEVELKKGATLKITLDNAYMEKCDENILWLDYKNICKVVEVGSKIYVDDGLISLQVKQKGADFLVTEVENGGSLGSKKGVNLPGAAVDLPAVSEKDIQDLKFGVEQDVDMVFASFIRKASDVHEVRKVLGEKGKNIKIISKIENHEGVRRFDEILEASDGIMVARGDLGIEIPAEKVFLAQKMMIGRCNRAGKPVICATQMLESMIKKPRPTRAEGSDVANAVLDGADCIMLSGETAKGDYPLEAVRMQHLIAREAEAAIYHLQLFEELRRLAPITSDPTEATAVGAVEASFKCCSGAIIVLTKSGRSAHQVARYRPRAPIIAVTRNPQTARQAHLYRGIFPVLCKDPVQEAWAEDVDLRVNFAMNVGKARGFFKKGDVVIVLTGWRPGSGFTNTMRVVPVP
Procedure, shortened: (§1)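 Cell-free enzymatic pyruvate kinase activity assay. Maximal activation is expressed as the percentage rise in enzyme activity above basal level, with 0% set as enzyme activity without compound.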

[2] = biological target: Pyruvate kinase PKM (Homo sapiens) (UniProt P14618); assay: Activation of human pyruvate kinase M2 using phosphoenolpyruvate as substrate assessed as concentration required for 50% activation by kinaseGlo assay
[3] = Half life in human liver microsomes at 1 uM by LC-MS/MS analysis
hERG (KCNH2) = hERG (KCNH2) (Homo sapiens, UniProt Q12809); assay: Inhibition of human ERG expressed in CHO cells at 1 uM measured up to 3 mins by whole cell patch clamp assay; assay type: cell-based; details: CHO cells expressing human ERG
Chain of hERG (KCNH2) (Q12809 whole entry): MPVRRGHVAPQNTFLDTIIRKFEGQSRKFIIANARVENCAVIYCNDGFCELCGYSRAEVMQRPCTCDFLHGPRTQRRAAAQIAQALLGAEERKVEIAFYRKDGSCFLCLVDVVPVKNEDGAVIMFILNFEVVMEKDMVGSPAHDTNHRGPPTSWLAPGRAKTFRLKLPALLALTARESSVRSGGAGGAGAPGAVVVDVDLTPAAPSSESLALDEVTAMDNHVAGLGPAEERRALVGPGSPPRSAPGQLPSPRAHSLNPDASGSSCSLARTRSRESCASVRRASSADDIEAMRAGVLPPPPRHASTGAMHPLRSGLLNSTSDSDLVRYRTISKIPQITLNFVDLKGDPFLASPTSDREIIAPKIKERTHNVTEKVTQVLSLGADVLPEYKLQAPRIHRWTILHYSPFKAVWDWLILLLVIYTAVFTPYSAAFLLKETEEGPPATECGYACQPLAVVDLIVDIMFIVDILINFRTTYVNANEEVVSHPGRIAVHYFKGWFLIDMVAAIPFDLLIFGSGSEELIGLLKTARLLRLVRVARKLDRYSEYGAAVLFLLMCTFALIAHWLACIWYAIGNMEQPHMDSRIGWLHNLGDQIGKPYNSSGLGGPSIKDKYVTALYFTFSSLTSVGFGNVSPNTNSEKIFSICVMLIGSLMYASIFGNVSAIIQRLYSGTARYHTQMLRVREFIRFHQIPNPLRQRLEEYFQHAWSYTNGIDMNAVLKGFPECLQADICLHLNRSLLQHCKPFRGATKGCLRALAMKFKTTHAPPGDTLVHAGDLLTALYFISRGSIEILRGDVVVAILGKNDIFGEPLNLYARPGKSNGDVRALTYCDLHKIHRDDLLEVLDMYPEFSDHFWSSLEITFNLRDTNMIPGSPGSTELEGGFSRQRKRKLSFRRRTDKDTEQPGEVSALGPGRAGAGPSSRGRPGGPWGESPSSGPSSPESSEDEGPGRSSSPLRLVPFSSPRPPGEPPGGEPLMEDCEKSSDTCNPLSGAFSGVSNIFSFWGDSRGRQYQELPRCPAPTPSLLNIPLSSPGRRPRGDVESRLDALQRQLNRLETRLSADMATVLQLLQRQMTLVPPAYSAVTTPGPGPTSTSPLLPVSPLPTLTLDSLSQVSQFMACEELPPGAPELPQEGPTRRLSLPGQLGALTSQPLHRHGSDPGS

[4] = Apparent permeability from apical to basal side of human Caco2 cells at 10 uM after 90 mins by LC-MS/MS analysis; details: Caco-2
[5] = Efflux ratio of apparent permeability from basal to apical to apical to basal side of human Caco2 cells at 10 uM after 90 mins by LC-MS/MS analysis; details: Caco-2
[6] = Apparent permeability from basal to apical side of human Caco2 cells at 10 uM after 90 mins by LC-MS/MS analysis; details: Caco-2
[7] = Serum protein binding in human at 1 uM after 5 hrs by LC-MS/MS analysis; assay type: ADME, cell-free; details: read-out: PB (converted)
[8] = biological target: Pyruvate kinase PKLR (Homo sapiens) (UniProt P30613); assay: Activation of human pyruvate kinase L using phosphoenolpyruvate as substrate by kinaseGlo assay relative to control; procedure, shortened: as §1
Chain of Pyruvate kinase PKLR (Homo sapiens) (P30613 whole entry, looked up): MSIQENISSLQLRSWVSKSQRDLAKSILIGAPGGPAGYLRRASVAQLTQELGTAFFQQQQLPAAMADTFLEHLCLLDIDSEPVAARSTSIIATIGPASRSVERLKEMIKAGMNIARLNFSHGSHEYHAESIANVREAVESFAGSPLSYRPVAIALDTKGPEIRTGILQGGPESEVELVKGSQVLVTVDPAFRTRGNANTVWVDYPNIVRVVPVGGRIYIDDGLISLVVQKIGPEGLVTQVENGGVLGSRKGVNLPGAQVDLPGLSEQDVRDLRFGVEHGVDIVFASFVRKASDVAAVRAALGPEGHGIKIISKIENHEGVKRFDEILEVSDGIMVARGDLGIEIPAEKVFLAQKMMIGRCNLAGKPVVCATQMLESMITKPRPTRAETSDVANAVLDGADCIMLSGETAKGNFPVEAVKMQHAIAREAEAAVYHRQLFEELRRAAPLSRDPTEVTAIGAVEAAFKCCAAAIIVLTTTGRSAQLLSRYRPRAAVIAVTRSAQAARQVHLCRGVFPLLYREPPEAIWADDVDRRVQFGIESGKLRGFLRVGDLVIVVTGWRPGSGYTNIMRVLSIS

[9] = biological target: Pyruvate kinase PKLR (Homo sapiens) (UniProt P30613); assay: Activation of human pyruvate kinase L using phosphoenolpyruvate as substrate assessed as concentration required for 50% activation by kinaseGlo assay
[10] = biological target: Pyruvate kinase PKLR (Homo sapiens) (UniProt P30613); assay: Activation of human pyruvate kinase R using phosphoenolpyruvate as substrate assessed as concentration required for 50% activation by kinaseGlo assay
[11] = biological target: Pyruvate kinase PKM (Homo sapiens) (UniProt P14618); assay: Activation of human pyruvate kinase M1 using phosphoenolpyruvate as substrate by kinaseGlo assay
[12] = biological target: Pyruvate kinase PKLR (Homo sapiens) (UniProt P30613); assay: Activation of human pyruvate kinase R using phosphoenolpyruvate as substrate by kinaseGlo assay relative to control; procedure, shortened: as §1
[13] = biological target: Pyruvate kinase PKM (Homo sapiens) (UniProt P14618); assay: Activation of human pyruvate kinase M1 using phosphoenolpyruvate as substrate by kinaseGlo assay relative to control; procedure, shortened: as §1

Row | Compound | max activation [1] | Activity [2] | further results
1 | O=S(=O)(c1ccc2c(c1)CCN2S(=O)(=O)C1CC1)c1ccc2c(c1)OCCO2 | 105% | 0.017 µM | 
2 | CC1Cc2cc(S(=O)(=O)c3ccc4c(c3)OCCO4)ccc2N1S(=O)(=O)Cc1ccccc1 (racemic) | 111% | 1.6 µM | 
3 | CS(=O)(=O)Nc1ccc(C(=O)CSc2ccc3c(c2)OCCO3)cc1 | 140% | 2.5 µM | half-life at 1 µM ([3]; microsomes): 3.3 min
4 | CCS(=O)(=O)N1CCc2cc(C(=O)CSc3ccc4c(c3)OCCCO4)ccc21 | 149% | 0.51 µM | half-life at 1 µM ([3]; liver microsomes): 1.4 min
5 | CS(=O)(=O)N1CCCc2cc(S(=O)(=O)c3ccc4c(c3)OCCO4)ccc21 | 152% | 2.3 µM | 
6 | Cc1cn(S(C)(=O)=O)c2ccc(S(=O)(=O)c3ccc4c(c3)OCCO4)cc12 | 154% | 2.72 µM | 
7 | CC1Cc2cc(S(=O)(=O)c3ccc4c(c3)OCCO4)ccc2N1S(=O)(=O)c1ccc(F)cc1 (racemic) | 159% | 0.6 µM | 
8 | O=S(=O)(c1ccc2c(c1)CCN2S(=O)(=O)c1cccc(F)c1)c1ccc2c(c1)OCCO2 | 87% | 0.03 µM | 
9 | O=P(O)(O)OC[C@H]1O[C@@](O)(COP(=O)(O)O)[C@@H](O)[C@@H]1O | 148% | 0.08 µM | 
10 | CS(=O)(=O)N1Cc2ccc(S(=O)(=O)c3ccc4c(c3)OCCO4)cc2C1 | 125% | 0.017 µM | inhibition at 0.05 h, 1 µM (hERG (KCNH2)): 7.3%; Papp A→B at 1.5 h, 10 µM [4]: 30.4 ×10⁻⁶ cm/s; efflux ratio at 1.5 h, 10 µM [5]: 1.06; half-life at 1 µM ([3]; liver microsomes): > 45 min; Papp B→A at 1.5 h, 10 µM [6]: 32.4 ×10⁻⁶ cm/s; fraction unbound at 5 h, 1 µM [7]: 0.091
11 | CCS(=O)(=O)N1Cc2ccc(S(=O)(=O)c3ccc4c(c3)OCCO4)cc2C1 | 35% | 0.02 µM | 
12 | CCS(=O)(=O)N1CCc2cc(C(=O)CSc3cccc(OC)c3)ccc21 | 110% | 2.4 µM | 
13 | CC1Cc2cc(S(=O)(=O)c3ccc4c(c3)OCCO4)ccc2N1S(=O)(=O)c1ccccc1 (racemic) | 134% | 0.6 µM | 
14 | CS(=O)(=O)n1ccc2cc(S(=O)(=O)c3ccc4c(c3)OCCO4)ccc21 | 98% | 0.023 µM | 
15 | CC1Cc2cc(C(=O)c3ccc4c(c3)OCCO4)ccc2N1S(C)(=O)=O (racemic) |  | inactive | 
16 | CC1Cc2cc(S(=O)(=O)Nc3ccc4c(c3)OCCO4)ccc2N1S(C)(=O)=O (racemic) | 25.5% | 51 µM | 

Row | Compound | max activation [1] | Activity [2] | further results
17 | CC1Cc2cc(C(=O)CSc3ccc4c(c3)OCCO4)ccc2N1S(C)(=O)=O (racemic) | 164% | 0.55 µM | half-life at 1 µM ([3]; liver microsomes): 3.4 min
18 | O=S(=O)(c1ccc2c(c1)CCN2S(=O)(=O)c1ccccc1)c1ccc2c(c1)OCCO2 | 122% | 0.093 µM | 
19 | O=S(=O)(c1ccc2c(c1)CN(S(=O)(=O)c1ccccc1)C2)c1ccc2c(c1)OCCO2 | 140% | 0.061 µM | 
20 | CC(C)N(c1ccc(S(=O)(=O)c2ccc3c(c2)OCCO3)cc1)S(C)(=O)=O | 194% | 2.8 µM | 
21 | CC1Cc2cc(S(=O)(=O)c3ccc4c(c3)OCCO4)ccc2N1S(=O)(=O)c1c(F)cccc1F (racemic) | 168% | 0.5 µM | 
22 | CCN(c1ccc(S(=O)(=O)c2ccc3c(c2)OCCO3)cc1)S(C)(=O)=O | 100% | 41 µM | 
23 | CS(=O)(=O)N1CCc2c1cc(F)c(S(=O)(=O)c1ccc3c(c1)OCCO3)c2F | 78% | 0.079 µM | 
24 | CS(=O)(=O)N1CCCc2cc(C(=O)CSc3ccc4c(c3)OCCO4)ccc21 | 107% | 1.3 µM | 
25 | CCN(c1ccc(S(=O)(=O)c2ccc3c(c2)OCCO3)c(C)c1)S(C)(=O)=O | 160% | 2.7 µM | 
26 | CCS(=O)(=O)N1CCc2cc(S(=O)(=O)c3ccc4c(c3)OCCO4)ccc21 | 89% | 0.027 µM | 
27 | CC1Cc2cc(NS(=O)(=O)c3ccc4c(c3)OCCO4)ccc2N1S(C)(=O)=O (racemic) | 32.5% | > 100 µM | 
28 | COc1cccc(S(=O)(=O)N2c3ccc(S(=O)(=O)c4ccc5c(c4)OCCO5)cc3CC2C)c1 (racemic) | 119% | 0.8 µM | 
29 | CCS(=O)(=O)N1CCc2cc(C(=O)CSc3ccc(F)cc3F)ccc21 | 171% | 4.1 µM | 
30 | CC1Cc2cc(S(=O)(=O)c3ccc4c(c3)OCCO4)ccc2N1S(C)(=O)=O (racemic) | 148% | 2 µM | Papp A→B at 1.5 h, 10 µM [4]: 20.4 ×10⁻⁶ cm/s; efflux ratio at 1.5 h, 10 µM [5]: 0.59; half-life at 1 µM ([3]; liver microsomes): 31.5 min; Papp B→A at 1.5 h, 10 µM [6]: 12.1 ×10⁻⁶ cm/s; fraction unbound at 5 h, 1 µM [7]: 0.075
31 | CC(C)CS(=O)(=O)N1Cc2ccc(S(=O)(=O)c3ccc4c(c3)OCCO4)cc2C1 | 91.5% | 0.189 µM | 
32 | CS(=O)(=O)N1CCc2cc(S(=O)(=O)c3ccc4c(c3)OCCO4)ccc21 | 106% | 0.045 µM | max activation [8]: 33%; Activity [9]: > 100 µM; Activity [10]: > 100 µM; inhibition at 0.05 h, 1 µM (hERG (KCNH2)): 9%; Activity [11]: inactive; Papp A→B at 1.5 h, 10 µM [4]: 37.5 ×10⁻⁶ cm/s; efflux ratio at 1.5 h, 10 µM [5]: 1.14; max activation [12]: 34%; max activation [13]: inactive; half-life at 1 µM ([3]; microsomes): 26 min; Papp B→A at 1.5 h, 10 µM [6]: 43 ×10⁻⁶ cm/s; fraction unbound at 5 h, 1 µM [7]: 0.059
